In one series the target is P-gp (ABCB1) (Homo sapiens, UniProt P08183). In words: Substrate activity at p-gp in human Caco2 cells assessed as ratio of apparent permeability across basolateral to apical over apical to basolateral side at 100 uM after 120 mins by UV-Vis spectroscopy. The class given is ADME, cell-based. The following applies: Caco-2. In outline: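 Caco-2 monolayers cultured 21 days, with TEER checked before and after the experiment. Compounds at 100 μM in HBSS pH 7.4, applied apical or basolateral, 120 min at 37 °C after 30 min buffer preincubation. Acceptor concentration measured by UV–vis. Papp = [VA/(area×time)]×([drug]acceptor/[drug]initial), area 0.11 cm², 7200 s. Two independent experiments.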

The target of series [1] is T1, ATP-dependent translocase ABCB1 (Homo sapiens, UniProt P08183). The series can be described thus: Activation of MDR1 (unknown origin) ATPase activity expressed in MDCK cells assessed as decrease in ATP level after 2 hrs by ATPlite assay. The series is classed as cell-based. In outline: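 MDCK-MDR1 cells seeded at 2x10⁴/well, grown overnight at 37 °C, 5% CO₂, then exposed to test compounds in complete medium at varying concentrations for 2 h. Cells lysed, luciferase substrate added, 10 min dark adaptation, luminescence read as cellular ATP level. Mean of three independent experiments, duplicate samples.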

Series [2] deals with T1, ATP-dependent translocase ABCB1. The series can be described thus: Inhibition of MDR1 (unknown origin) expressed in MDCK cells assessed as decrease in calcein-AM transport after 30 mins by fluorescence assay. The class given is cell-based. In outline:
(§1)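 MDCK-MDR1 or MDCK-MRP1 cells (50,000/well) grown to confluence overnight. Compounds in medium preincubated 30 min at 37 °C, then calcein-AM (2.5 μM final, in PBS) added for 30 min. Three ice-cold PBS washes; fluorescence read at ex 485/em 535 nm. Increase over untreated basal fluorescence fitted against log[dose] for EC50. Mean of three independent experiments, duplicate samples.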

Series [3] deals with Multidrug resistance-associated protein 1 (Homo sapiens, UniProt P33527). The series can be described thus: Inhibition of MRP1 (unknown origin) expressed in MDCK cells assessed as decrease in calcein-AM transport at 10^-4 M after 30 mins by fluorescence assay. The series is classed as cell-based. The following applies: 0.5 h, 100 µM. The method, boiled down: as §1
In series [4] the target is T2, Broad substrate specificity ATP-binding cassette transporter ABCG2 (Homo sapiens, UniProt Q9UNQ0).
T2 sequence (Q9UNQ0 whole entry): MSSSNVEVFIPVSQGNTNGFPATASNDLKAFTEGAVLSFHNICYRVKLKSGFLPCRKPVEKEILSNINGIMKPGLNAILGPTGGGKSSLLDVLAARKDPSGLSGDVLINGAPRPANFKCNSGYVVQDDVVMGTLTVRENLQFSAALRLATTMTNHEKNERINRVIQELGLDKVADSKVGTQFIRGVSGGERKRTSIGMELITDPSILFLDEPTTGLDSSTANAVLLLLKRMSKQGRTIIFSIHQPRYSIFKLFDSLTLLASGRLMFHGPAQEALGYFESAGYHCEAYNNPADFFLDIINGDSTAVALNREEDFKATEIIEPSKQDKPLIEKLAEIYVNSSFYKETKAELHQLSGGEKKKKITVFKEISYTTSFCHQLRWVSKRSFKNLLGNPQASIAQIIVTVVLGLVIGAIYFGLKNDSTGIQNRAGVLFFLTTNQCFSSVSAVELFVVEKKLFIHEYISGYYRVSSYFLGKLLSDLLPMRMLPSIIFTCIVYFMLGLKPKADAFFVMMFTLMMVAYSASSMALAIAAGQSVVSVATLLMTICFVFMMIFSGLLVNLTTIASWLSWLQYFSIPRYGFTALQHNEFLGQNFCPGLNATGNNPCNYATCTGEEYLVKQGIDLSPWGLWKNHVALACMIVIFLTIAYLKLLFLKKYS
In words: Inhibition of BCRP (unknown origin).

The subject of series [5] is MDCK. The series can be described thus: Cytotoxicity against MDCK cells expressing MDR1 assessed as inhibition of cell proliferation at 1 uM after 24 hrs by MTT assay. The series is classed as ADME, cell-based, Canis lupus familiaris. The following applies: dog. In outline:
(§2)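 MTT growth assay. 30000 cells/well seeded on day 1; drugs added on day 2 over 0.1–100 μM, with solvent (ethanol, DMSO) controls. After 24 or 48 h, MTT 0.5 mg/mL for 3 h at 37 °C. Formazan dissolved in DMSO, absorbance read at 570 and 630 nm.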

Series [6] deals with MDCK. The series can be described thus: Cytotoxicity against MDCK cells expressing MDR1 assessed as inhibition of cell proliferation at 0.1 uM after 48 hrs by MTT assay. The following applies: dog. The class given is ADME, cell-based, Canis lupus familiaris. The method, boiled down: as §2
The test system of the next series is MCF7. In words: Cytotoxicity against human MCF7 cells assessed as inhibition of cell proliferation at 0.1 uM after 24 hrs by MTT assay. The class given is cell-based. The following applies: mcf7, 24 h. The method, boiled down:
as §2

T1 sequence (P08183 whole entry): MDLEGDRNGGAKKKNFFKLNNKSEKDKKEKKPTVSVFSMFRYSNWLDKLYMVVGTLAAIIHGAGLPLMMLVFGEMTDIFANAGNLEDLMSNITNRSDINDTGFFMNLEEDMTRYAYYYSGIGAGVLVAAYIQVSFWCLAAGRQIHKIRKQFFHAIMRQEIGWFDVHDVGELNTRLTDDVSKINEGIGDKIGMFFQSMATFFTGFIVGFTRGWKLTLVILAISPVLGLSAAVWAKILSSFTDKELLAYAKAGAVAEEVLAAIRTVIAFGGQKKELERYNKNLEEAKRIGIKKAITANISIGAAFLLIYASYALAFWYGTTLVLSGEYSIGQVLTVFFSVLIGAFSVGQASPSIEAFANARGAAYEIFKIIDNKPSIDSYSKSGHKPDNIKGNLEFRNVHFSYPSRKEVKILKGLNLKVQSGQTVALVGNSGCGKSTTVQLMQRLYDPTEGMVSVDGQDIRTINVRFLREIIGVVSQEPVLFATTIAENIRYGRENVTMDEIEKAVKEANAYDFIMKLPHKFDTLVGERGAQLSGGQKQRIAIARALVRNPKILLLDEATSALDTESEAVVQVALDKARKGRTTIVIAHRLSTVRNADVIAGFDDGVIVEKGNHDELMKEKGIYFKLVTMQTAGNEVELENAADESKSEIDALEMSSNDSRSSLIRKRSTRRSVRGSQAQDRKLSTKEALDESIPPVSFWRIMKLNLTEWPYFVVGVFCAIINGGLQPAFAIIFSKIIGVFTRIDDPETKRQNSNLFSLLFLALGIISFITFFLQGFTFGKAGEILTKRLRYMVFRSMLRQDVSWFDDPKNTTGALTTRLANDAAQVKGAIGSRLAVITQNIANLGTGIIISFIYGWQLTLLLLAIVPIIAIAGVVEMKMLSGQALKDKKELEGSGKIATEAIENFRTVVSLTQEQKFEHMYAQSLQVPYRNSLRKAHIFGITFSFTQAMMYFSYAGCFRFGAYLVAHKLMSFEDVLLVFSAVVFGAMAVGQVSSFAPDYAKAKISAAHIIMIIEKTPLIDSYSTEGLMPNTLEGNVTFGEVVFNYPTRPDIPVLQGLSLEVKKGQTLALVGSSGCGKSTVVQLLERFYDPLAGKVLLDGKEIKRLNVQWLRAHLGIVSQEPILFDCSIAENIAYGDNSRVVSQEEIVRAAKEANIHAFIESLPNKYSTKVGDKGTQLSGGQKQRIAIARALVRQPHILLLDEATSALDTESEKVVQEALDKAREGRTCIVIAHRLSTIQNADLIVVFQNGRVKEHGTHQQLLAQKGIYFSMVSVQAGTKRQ
P-gp (ABCB1), sequence (P08183 whole entry): as above
Multidrug resistance-associated protein 1, sequence (P33527 whole entry): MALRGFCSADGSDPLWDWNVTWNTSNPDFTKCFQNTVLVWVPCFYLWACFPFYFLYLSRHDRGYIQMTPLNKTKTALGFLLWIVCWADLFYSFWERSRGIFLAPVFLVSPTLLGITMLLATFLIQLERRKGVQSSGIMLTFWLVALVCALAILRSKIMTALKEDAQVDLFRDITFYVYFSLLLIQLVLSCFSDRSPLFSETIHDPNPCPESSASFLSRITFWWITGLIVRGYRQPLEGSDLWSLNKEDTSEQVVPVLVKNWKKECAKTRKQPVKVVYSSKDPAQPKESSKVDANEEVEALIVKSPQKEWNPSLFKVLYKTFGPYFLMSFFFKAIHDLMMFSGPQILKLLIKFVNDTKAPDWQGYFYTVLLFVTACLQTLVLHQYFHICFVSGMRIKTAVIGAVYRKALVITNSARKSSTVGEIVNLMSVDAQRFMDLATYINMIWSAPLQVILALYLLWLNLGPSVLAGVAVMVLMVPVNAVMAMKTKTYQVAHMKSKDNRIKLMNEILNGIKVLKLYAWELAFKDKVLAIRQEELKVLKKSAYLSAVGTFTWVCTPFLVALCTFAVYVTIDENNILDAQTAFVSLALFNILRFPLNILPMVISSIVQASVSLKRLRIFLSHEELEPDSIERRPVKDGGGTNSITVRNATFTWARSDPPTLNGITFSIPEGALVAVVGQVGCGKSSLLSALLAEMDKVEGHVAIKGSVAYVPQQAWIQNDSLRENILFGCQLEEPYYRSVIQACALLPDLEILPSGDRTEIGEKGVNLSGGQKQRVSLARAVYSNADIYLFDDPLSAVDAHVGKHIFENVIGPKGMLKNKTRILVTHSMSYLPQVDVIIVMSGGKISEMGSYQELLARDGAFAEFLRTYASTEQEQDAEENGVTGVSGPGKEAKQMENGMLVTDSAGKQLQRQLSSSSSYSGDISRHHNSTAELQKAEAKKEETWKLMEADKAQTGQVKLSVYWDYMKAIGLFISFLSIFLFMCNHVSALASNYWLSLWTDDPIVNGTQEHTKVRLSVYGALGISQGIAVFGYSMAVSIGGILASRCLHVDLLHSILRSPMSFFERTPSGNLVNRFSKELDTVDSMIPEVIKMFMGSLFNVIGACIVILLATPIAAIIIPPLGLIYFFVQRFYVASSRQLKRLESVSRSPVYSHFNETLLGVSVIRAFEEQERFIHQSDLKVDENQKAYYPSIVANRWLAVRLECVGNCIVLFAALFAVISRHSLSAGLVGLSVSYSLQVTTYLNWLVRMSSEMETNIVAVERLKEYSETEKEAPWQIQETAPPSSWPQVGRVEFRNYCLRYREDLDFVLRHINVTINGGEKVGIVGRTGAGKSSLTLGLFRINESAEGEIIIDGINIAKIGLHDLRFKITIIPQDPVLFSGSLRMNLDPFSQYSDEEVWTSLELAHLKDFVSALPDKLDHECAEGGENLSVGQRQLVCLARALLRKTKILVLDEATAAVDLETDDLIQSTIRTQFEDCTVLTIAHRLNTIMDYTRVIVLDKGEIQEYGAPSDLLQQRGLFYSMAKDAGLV

Take `COc1cc2c(cc1OC)CN(Cc1ccc(-c3ccc(OCCCCOc4nonc4OC)cc3)cc1)CC2`: the efflux ratio at 2 h, 100 µM at P-gp (ABCB1) worked out at 3. Besides, the Activity entry in series [1] was “Not Active”. In series [2], the EC50 is 0.29 µM. In series [3], the “inhibition (INH)” value is reported as “Not Active”.

On to `COc1cc2c(cc1OC)CN(Cc1ccc(-c3ccc(OCCOc4nonc4OC)cc3)cc1)CC2`, for which, at P-gp (ABCB1), the efflux ratio at 2 h, 100 µM is 3.2. The Activity result in series [1] was “Active”; in the series with MDCK [5], “Non-Toxic”; in the series on MDCK [6], “Toxic”; in the series on MCF7, “Toxic”. Also, the EC50 in series [4] was > 100 µM; in series [2], 0.0006 µM. Besides, the “inhibition (INH)” value in series [3] was “Not Active”.

Turning to `COc1cc2c(cc1OC)CN(Cc1ccc(-c3ccc(OCCCOc4nonc4C#N)cc3)cc1)CC2`, the efflux ratio at 2 h, 100 µM on P-gp (ABCB1) is 4.9. Also, the Activity result in series [1] is on record as “Not Active”. Also, in series [2], the EC50 was 1.05 µM. For the same molecule, in series [3], the “inhibition (INH)” value is on record as “Not Active”.

In the case of `COc1cc2c(cc1OC)CN(Cc1ccc(-c3ccc(OCCCOc4nonc4Oc4ccccc4)cc3)cc1)CC2`, the efflux ratio at 2 h, 100 µM at P-gp (ABCB1) worked out at 3.8. Besides, the Activity result in series [1] is “Not Active”. In series [2], the EC50 was 1.18 µM. The “inhibition (INH)” value in series [3] is recorded as “Not Active”.

As to `COc1cc2c(cc1OC)CN(Cc1ccc(-c3ccc(OCCCOc4nonc4-c4ccccc4)cc3)cc1)CC2`, on P-gp (ABCB1), the efflux ratio at 2 h, 100 µM was found to be 20. For the same molecule, the Activity result in series [1] is “Not Active”. Further, in series [2], the EC50 is 3.3 µM. For the same molecule, the “inhibition (INH)” value in series [3] is given as “Not Active”.

For `COc1cc2c(cc1OC)CN(Cc1ccc(-c3ccc(OCCCOc4nonc4Sc4ccccc4)cc3)cc1)CC2`, on P-gp (ABCB1), the efflux ratio at 2 h, 100 µM was determined as 4.7. Further, the Activity result in series [1] is listed as “Not Active”. Moreover, in series [2], the 50% effective concentration (EC50) is 1.17 µM. Further, the “inhibition (INH)” value in series [3] was “Not Active”.

Consider `COc1cc2c(cc1OC)CN(Cc1ccc(-c3ccc(OCCOc4nonc4OCc4ccccc4)cc3)cc1)CC2`, for which the efflux ratio at 2 h, 100 µM at P-gp (ABCB1) came to 4.9. The Activity entry in series [1] is reported as “Not Active”. In addition, the EC50 in series [2] was 0.29 µM. The “inhibition (INH)” value in series [3] is on record as “Not Active”.

For the molecule `COc1cc2c(cc1OC)CN(Cc1ccc(-c3ccc(OCCCOc4nonc4OC)cc3)cc1)CC2`, on P-gp (ABCB1), the efflux ratio at 2 h, 100 µM is 3.2. In series [1], the Activity result is given as “Not Active”. In addition, the EC50 in series [2] was 0.054 µM. Besides, in series [3], the “inhibition (INH)” value was “Not Active”.

On to `COc1cc2c(cc1OC)CN(Cc1ccc(-c3ccc(OCCCOc4nonc4C)cc3)cc1)CC2`, for which the efflux ratio at 2 h, 100 µM at P-gp (ABCB1) turned out to be 4. Moreover, in series [1], the Activity result was “Not Active”. Further, in series [2], the EC50 is 0.35 µM. Further, the “inhibition (INH)” value in series [3] was “Not Active”.

As for `COc1cc2c(cc1OC)CN(Cc1ccc(-c3ccc(OCCCOc4nonc4OCc4ccccc4)cc3)cc1)CC2`, the efflux ratio at 2 h, 100 µM at P-gp (ABCB1) came to 3. For the same molecule, the Activity result in series [1] was “Not Active”; in the series on MDCK [5], “Non-Toxic”; with MDCK [6], “Toxic”; with MCF7 it was “Toxic”. Further, the EC50 in series [4] was > 100 µM; in series [2], 0.00097 µM. Besides, in series [3], the “inhibition (INH)” value is listed as “Not Active”.

Regarding `COc1cc2c(cc1OC)CN(Cc1ccc(-c3ccc(OCCCOc4nonc4[S+]([O-])c4ccccc4)cc3)cc1)CC2` (configuration not stated), the efflux ratio at 2 h, 100 µM on P-gp (ABCB1) was determined as 2.6. The Activity result in series [1] is on record as “Not Active”; with MDCK [5], “Non-Toxic”; with MDCK [6] it was “Toxic”; with MCF7, “Toxic”. For the same molecule, the results for the EC50 in series [4] and in series [2] were > 100 µM and 0.0013 µM, respectively. Moreover, in series [3], the “inhibition (INH)” value was “Not Active”.

As to `COc1cc2c(cc1OC)CN(Cc1ccc(-c3ccc(OCCCOc4nonc4S(=O)(=O)c4ccccc4)cc3)cc1)CC2`, the efflux ratio at 2 h, 100 µM on P-gp (ABCB1) turned out to be 2.5. In series [1], the Activity entry is recorded as “Not Active”. The concentration for a half-maximal effect (EC50) in series [2] was 0.38 µM. Moreover, in series [3], the “inhibition (INH)” value is listed as “Not Active”.

Take `COc1cc2c(cc1OC)CN(Cc1ccc(-c3ccc(OCCOc4nonc4C#N)cc3)cc1)CC2`: the efflux ratio at 2 h, 100 µM on P-gp (ABCB1) is 4.7. The Activity result in series [1] was “Not Active”. Moreover, in series [2], the EC50 was 1.2 µM. Further, the “inhibition (INH)” value in series [3] was “Not Active”.

Take `COc1cc2c(cc1OC)CN(Cc1ccc(-c3ccc(OCCOc4nonc4[S+]([O-])c4ccccc4)cc3)cc1)CC2` (configuration not stated): the efflux ratio at 2 h, 100 µM at P-gp (ABCB1) came to 4.6. Besides, the Activity entry in series [1] is “Not Active”; in the series on MDCK [5] it was “Non-Toxic”; in the series on MDCK [6], “Toxic”; in the series on MCF7, “Toxic”. In addition, the values for the EC50 in series [4] and in series [2] were > 100 µM and 0.0009 µM, respectively. The “inhibition (INH)” value in series [3] is listed as “Not Active”.

The values are drawn from ChEMBL document CHEMBL4425124, “Structure-Activity Relationship Studies on Tetrahydroisoquinoline Derivatives: [4'-(6,7-Dimethoxy-3,4-dihydro-1H-isoquinolin-2-ylmethyl)biphenyl-4-ol] (MC70) Conjugated through Flexible Alkyl Chains with Furazan Moieties Gives Rise to Potent and Selective Ligands of P-glycoprotein” (J Med Chem, 2016).
